Laboratory results published in ChEMBL document CHEMBL2093137, “WHO-TDR NTD Screening”.
In brackets after ≈: the same amount, converted by molar mass.

Experiments:
[1] = WHO-TDR: Cytotoxicity; assay type: toxicity, cell-based; conditions: human, MRC5 cells
Plasmodium falciparum K1 = assay: WHO-TDR: Malaria; assay type: functional, organism-based, Homo sapiens; conditions: Erythrocyte
Outline: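 A diverse library of 10,000 compounds from Life Chemicals, filtered for drug-likeness and reactive groups, was screened against the intra-erythrocytic Plasmodium falciparum K1 strain in human red blood cells. Previously published standard procedures were followed, with a reference drug as positive control. Antiplasmodial potency is given as IC50.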

Trypanosoma cruzi = assay: WHO-TDR: Chagas disease; assay type: functional, organism-based, Homo sapiens; conditions: MRC5
Outline: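 Each IC50 reflects antiparasitic potency against intracellular amastigotes of Trypanosoma cruzi Tulahuen CL2 beta-galactosidase strain. These were cultured in MRC-5SV2 human lung fibroblasts and exposed to a 10,000-compound diverse Life Chemicals library screened according to published standard procedures with a reference drug as positive control.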

[2] = tested on: Trypanosoma brucei brucei; assay: WHO-TDR: Human African Trypanosomiasis (HAT); assay type: functional, organism-based; conditions: Squib-427
Outline: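 A diverse library of 10,000 compounds from Life Chemicals, filtered for drug-likeness and reactive groups, was screened against bloodstream forms of Trypanosoma brucei Squib 427 strain in a whole-organism assay. Previously published standard procedures were followed, with reference drugs serving as positive controls. Antiparasitic potency is given as IC50.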

Leishmania infantum = assay: WHO-TDR: Leishmaniasis; assay type: functional, organism-based, Mus musculus; conditions: Macrophage
Outline: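 A diverse library of 10,000 compounds from Life Chemicals, filtered for drug-likeness and reactive groups, was screened against whole organisms. The targets were intracellular amastigotes of Leishmania infantum MHOM/MA(BE)/67 growing in murine peritoneal macrophages. Previously published standard procedures were followed, with a reference drug as positive control. Antiparasitic potency is given as IC50.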

Schistosoma mansoni = assay: WHO-TDR: Schistosomiasis; assay type: functional; set-up: concentration or dose not given beside the values
Outline: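 Whole-organism screen of a 10,000-compound diverse library from Life Chemicals, filtered for drug-likeness and reactive groups, against larval and/or adult worms of Schistosoma mansoni Puerto Rican strain. The assay followed previously published standard procedures, with a reference drug as positive control. Activity is reported as percent inhibition and as IC50.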

Onchocerca lienalis = assay: WHO-TDR: Onchocerciasis; assay type: functional; set-up: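 at 12.5 µM on microfilariae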
Outline: (§1)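 Whole-organism screen of a 10,000-compound diverse library from Life Chemicals, filtered for drug-likeness and reactive groups, against microfilariae of Onchocerca ochengi or Onchocerca lienalis, used as animal-pathogen stand-ins for the human parasite. The assay followed previously published standard procedures, with reference drugs as positive controls. Activity is reported as percent inhibition and as IC50.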

Brugia malayi = assay: WHO-TDR: Lymphatic Filariasis; assay type: functional; set-up: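 tested at 10 µM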
Outline: as §1, with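 “Brugia malayi microfilariae.” for “microfilariae of Onchocerca ochengi or Onchocerca lienalis, used as animal-pathogen stand-ins for the human parasite.”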

Structure (SMILES) | IC50 [1] | IC50 (Plasmodium falciparum K1) | IC50 (Trypanosoma cruzi) | IC50 [2] | IC50 (Leishmania infantum) | % Inhibition (Schistosoma mansoni) | % Inhibition (Onchocerca lienalis) | % Inhibition (Brugia malayi)
CCOc1ccc2nc(N(CCN(C)C)C(=O)c3cc4ccccc4cc3OC)sc2c1 | 4.28 µg/mL (≈ 9.53 µM) | 1.82 µg/mL (≈ 4.04 µM) | 0.425 µg/mL (≈ 0.945 µM) | 0.35 µg/mL (≈ 0.779 µM) | 4.72 µg/mL (≈ 10.5 µM) | 0% | 0% | 
CN(C)CCCN(C(=O)CCSc1ccccc1)c1nc2cc3c(cc2s1)OCO3 | 3.54 µg/mL (≈ 7.97 µM) | 3.42 µg/mL (≈ 7.7 µM) | 0.416 µg/mL (≈ 0.938 µM) | 2 µg/mL (≈ 4.51 µM) | 0.466 µg/mL (≈ 1.05 µM) | 0% | 0% | 
CN(C)CCCN(C(=O)CCOc1ccccc1)c1nc2c(F)cccc2s1 | 1.94 µg/mL (≈ 4.83 µM) | 8.18 µg/mL (≈ 20.4 µM) | 0.409 µg/mL (≈ 1.02 µM) | 4.25 µg/mL (≈ 10.6 µM) | 4.25 µg/mL (≈ 10.6 µM) | 0% | 0% | 
CN(C)CCN(C(=O)c1cccc(N2C(=O)CCC2=O)c1)c1nc2ccc(Br)cc2s1 | > 16.1 µg/mL | 1.45 µg/mL (≈ 2.9 µM) | 4.94 µg/mL (≈ 9.85 µM) | 0.356 µg/mL (≈ 0.71 µM) | 5.1 µg/mL (≈ 10.2 µM) | 33.3% | 0% | 
CN(C)CCCN(C(=O)c1ccc(Br)s1)c1nc2cc3c(cc2s1)OCCO3 | 3.06 µg/mL (≈ 6.35 µM) | 2.42 µg/mL (≈ 5.02 µM) | 0.933 µg/mL (≈ 1.93 µM) | 5.04 µg/mL (≈ 10.4 µM) | 5.04 µg/mL (≈ 10.4 µM) | 0% | 6.7% | 
Oc1ccc(Br)cc1/C=N/Nc1ncnc2[nH]cnc12 | 0.364 µg/mL (≈ 1.09 µM) | 3.68 µg/mL (≈ 11 µM) | 0.193 µg/mL (≈ 0.579 µM) | 0.341 µg/mL (≈ 1.02 µM) | 3.24 µg/mL (≈ 9.71 µM) | 0% | -1% | 50%
COc1cccc(-n2ccnc2SCC(=O)Nc2ccccc2C(F)(F)F)c1 | > 12.2 µg/mL | > 12.2 µg/mL | > 12.2 µg/mL | 0.422 µg/mL (≈ 1.04 µM) | > 12.2 µg/mL | 0% | 0% | 0%
CN(C)CCN(C(=O)CCSc1ccccc1)c1nc2c(Cl)cccc2s1 | > 13.7 µg/mL | 3.39 µg/mL (≈ 8.08 µM) | 4.15 µg/mL (≈ 9.88 µM) | 4.33 µg/mL (≈ 10.3 µM) | > 13.7 µg/mL | 75% | 0% | 
CN(C)CCCN(C(=O)c1ccc(N(C)C)cc1)c1nc2ccc(F)cc2s1 | 4.1 µg/mL (≈ 10.2 µM) | 0.324 µg/mL (≈ 0.809 µM) | 4.49 µg/mL (≈ 11.2 µM) | 0.435 µg/mL (≈ 1.09 µM) | 4.24 µg/mL (≈ 10.6 µM) | 0% | 0% | 
CN(C)CCCN(C(=O)Cc1ccccc1)c1nc2ccc(F)cc2s1 | 3.81 µg/mL (≈ 10.3 µM) | 0.609 µg/mL (≈ 1.64 µM) | 4.16 µg/mL (≈ 11.2 µM) | 0.382 µg/mL (≈ 1.03 µM) | 3.96 µg/mL (≈ 10.7 µM) | 58.3% | 0% | 
CN(C)CCCN(C(=O)c1ccc2c(c1)CCCC2)c1nc2ccc(Br)cc2s1 | 2.1 µg/mL (≈ 4.44 µM) | 1.16 µg/mL (≈ 2.46 µM) | 3.21 µg/mL (≈ 6.78 µM) | 0.483 µg/mL (≈ 1.02 µM) | 0.791 µg/mL (≈ 1.67 µM) | 66.7% | 0% | 
Cc1cccc2sc(N(CCCN(C)C)C(=O)c3ccccc3Br)nc12 | 3.97 µg/mL (≈ 9.18 µM) | 0.653 µg/mL (≈ 1.51 µM) | 4.76 µg/mL (≈ 11 µM) | 0.45 µg/mL (≈ 1.04 µM) | 4.55 µg/mL (≈ 10.5 µM) | 33.3% | 0% | 
CN(C)CCCN(C(=O)c1ccc(S(=O)(=O)N(C)C2CCCCC2)cc1)c1nc2c(F)cccc2s1 | 3.08 µg/mL (≈ 5.78 µM) | 3.44 µg/mL (≈ 6.46 µM) | 5.16 µg/mL (≈ 9.69 µM) | 5.59 µg/mL (≈ 10.5 µM) | 5.53 µg/mL (≈ 10.4 µM) | 0% | 0% | 
CN(C)CCCN(C(=O)c1nc2ccccc2s1)c1nc2c(Cl)cccc2s1 | 0.526 µg/mL (≈ 1.22 µM) | 0.398 µg/mL (≈ 0.923 µM) | 0.239 µg/mL (≈ 0.555 µM) | 0.352 µg/mL (≈ 0.817 µM) | 4.54 µg/mL (≈ 10.5 µM) | 33.3% | 0% | 
